Measurements from ChEMBL document CHEMBL3526053, “Species-dependent uptake of glycylsarcosine but not oseltamivir in Pichia pastoris expressing the rat, mouse, and human intestinal peptide transporter PEPT1” (Drug Metab Dispos, 2012).

Columns and labels:
Type in all cases: ADME
[1] = target: T1, Solute carrier family 15 member 1 (Mus musculus, UniProt Q9JIP7); experiment: Drug uptake in Pichia pastoris GS115 expressing mouse recombinant PEPT1 at 5 uM after 30s by dual-channel liquid scintillation counting analysis in presence of TEA relative to control; conditions: 0.5 min
T1 sequence (Q9JIP7 whole entry): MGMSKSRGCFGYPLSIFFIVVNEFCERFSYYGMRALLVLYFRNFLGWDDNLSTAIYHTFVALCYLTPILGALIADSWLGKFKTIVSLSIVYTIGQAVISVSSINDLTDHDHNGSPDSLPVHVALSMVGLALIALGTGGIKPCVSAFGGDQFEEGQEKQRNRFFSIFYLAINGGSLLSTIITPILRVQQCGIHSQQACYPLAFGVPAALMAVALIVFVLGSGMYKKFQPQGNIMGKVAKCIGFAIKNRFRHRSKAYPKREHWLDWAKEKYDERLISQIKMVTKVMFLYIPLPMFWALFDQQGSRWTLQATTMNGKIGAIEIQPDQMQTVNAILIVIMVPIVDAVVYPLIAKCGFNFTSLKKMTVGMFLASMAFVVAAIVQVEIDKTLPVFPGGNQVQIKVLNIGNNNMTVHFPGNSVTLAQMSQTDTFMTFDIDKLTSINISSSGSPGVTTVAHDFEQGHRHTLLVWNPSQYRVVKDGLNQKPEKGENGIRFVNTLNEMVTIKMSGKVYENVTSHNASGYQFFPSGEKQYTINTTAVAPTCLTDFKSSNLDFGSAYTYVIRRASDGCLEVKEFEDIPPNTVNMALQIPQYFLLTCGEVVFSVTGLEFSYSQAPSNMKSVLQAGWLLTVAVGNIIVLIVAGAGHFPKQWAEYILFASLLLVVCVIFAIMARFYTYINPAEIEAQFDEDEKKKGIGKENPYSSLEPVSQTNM
Procedure, shortened: (§1)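 [3H]GlySar 5.0 µM final, 30-s uptake at 24°C in 100 mM potassium phosphate pH 6.5, with or without a potential inhibitor at 10 mM. Cells are methanol-induced transformants. Values are vector-subtracted and expressed as percent of buffer control. Mean ± SE (n=3). ANOVA with Dunnett's test.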

[2] = target: T2, Solute carrier family 15 member 1 (Rattus norvegicus, UniProt P51574); experiment: Drug uptake in Pichia pastoris GS115 expressing rat recombinant PEPT1 at 5 uM after 30s by dual-channel liquid scintillation counting analysis in presence of L-histidine relative to control; conditions: in vivo, 0.5 min; procedure, shortened: as §1
T2 sequence (P51574 whole entry): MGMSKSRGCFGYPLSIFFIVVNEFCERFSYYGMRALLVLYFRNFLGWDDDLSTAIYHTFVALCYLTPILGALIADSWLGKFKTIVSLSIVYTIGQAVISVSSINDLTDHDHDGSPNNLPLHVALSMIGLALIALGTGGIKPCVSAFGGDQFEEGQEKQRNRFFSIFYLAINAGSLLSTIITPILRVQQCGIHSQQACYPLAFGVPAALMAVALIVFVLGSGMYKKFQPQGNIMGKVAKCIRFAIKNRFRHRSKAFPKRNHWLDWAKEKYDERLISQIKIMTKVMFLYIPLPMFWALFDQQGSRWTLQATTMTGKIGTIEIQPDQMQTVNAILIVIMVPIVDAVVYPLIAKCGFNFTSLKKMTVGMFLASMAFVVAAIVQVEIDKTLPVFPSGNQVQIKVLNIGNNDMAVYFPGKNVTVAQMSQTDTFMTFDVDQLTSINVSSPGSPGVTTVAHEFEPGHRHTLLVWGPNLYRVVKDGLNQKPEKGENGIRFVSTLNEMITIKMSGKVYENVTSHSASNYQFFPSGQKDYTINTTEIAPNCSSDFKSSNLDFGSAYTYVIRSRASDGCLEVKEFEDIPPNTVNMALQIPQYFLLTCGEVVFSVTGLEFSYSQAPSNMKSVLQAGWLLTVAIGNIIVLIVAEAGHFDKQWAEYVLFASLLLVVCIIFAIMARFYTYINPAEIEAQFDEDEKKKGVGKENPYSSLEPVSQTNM

[3] = target: T1, Solute carrier family 15 member 1; experiment: Activity at mouse recombinant PEPT1 expressed in Pichia pastoris GS115 assessed as non-saturable rate constant after 30s by dual-channel liquid scintillation counting analysis
Procedure, shortened: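 [3H]GlySar concentration series 0.005-10 mM, 30-s uptake at 24°C in 100 mM potassium phosphate pH 6.5. Cells come from His+Mut+ GS115 transformants induced 20-24 h in methanol medium. Uptake is normalised to OD600. Data are fitted to Michaelis-Menten plus a first-order nonsaturable term (Kd), weighting unity. Parameters are mean ± SE (n=9).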

[4] = target: T1, Solute carrier family 15 member 1; experiment: Drug uptake in Pichia pastoris GS115 expressing mouse recombinant PEPT1 at 5 uM after 30s by dual-channel liquid scintillation counting analysis in presence of L-histidine relative to control; conditions: 0.5 min; procedure, shortened: as §1
PEPT1 = target: T3, PEPT1 (Mus musculus, UniProt Q9JIP7); experiment: Drug uptake in Pichia pastoris GS115 expressing mouse recombinant PEPT1 at 5 uM after 30 mins by dual-channel liquid scintillation counting analysis relative to vector control; conditions: read-out: FC
T3 sequence (Q9JIP7 whole entry): T1 sequence (Q9JIP7 whole entry)
Procedure, shortened: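 5.0 µM radiolabelled substrate ([3H]GlySar or [14C]oseltamivir) is incubated 30 min at 24°C with induced transformants in 100 mM potassium phosphate pH 6.5. Cell-associated radioactivity is counted by scintillation after standing 24 h and normalised to OD600. Results are compared with pPIC3.5K vector-alone cells. Mean ± SE (n=6).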

[5] = target: T2, Solute carrier family 15 member 1; experiment: Drug uptake in Pichia pastoris GS115 expressing rat recombinant PEPT1 at 5 uM after 30s by dual-channel liquid scintillation counting analysis in presence of cephapirin relative to control; conditions: 0.5 min
Procedure, shortened: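 Rat PEPT1 (pPIC3.5K-rPept1) in GS115 His+Mut+ transformant, methanol-induced 20-24 hr in BMMY at 30°C, washed into 100 mM potassium phosphate pH 6.5. [3H]GlySar final 5.0 µM with inhibitor at 10 mM, 30 sec at 24°C. Counts taken by liquid scintillation after 24 hr standing. Values are vector-subtracted and given as % of buffer control. Mean ± SE, n=3.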

## [3H]C(C(=O)O)N(C)C(=O)CN (stereo unspecified)
[1]
  Drug uptake: 83.7%
[2]
  Drug uptake: 113%
[3]
  Kd: 2.21 uL/OD/min
[4]
  Drug uptake: 103%
PEPT1
  uptake ratio at 0.5 h, 5 µM: 100
[5]
  Drug uptake: 122%
